pIC50: −log10 of the molar value. Active and inactive are the calls of the source. The calls are words filed in the database; no cut-off is given here.
Key:
[1] = tested on: U-266; test: Antiproliferative activity against human U-266 cells assessed as inhibition of cell proliferation at 0.1 uM incubated for 48 hrs by MTT assay relative to control; assay type: functional
Summary of the method: (§1)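 Cryopreserved cells thawed at 37 °C, cultured one day, then seeded at 5000–10,000 cells/well in 96-well plates and left overnight to attach. Compound added at a single concentration or as a gradient series and incubated 48 h. MTT solution added and absorbance read.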

[2] = tested on: U-266; test: Induction of apoptosis in human U-266 cells assessed as viable cells at 1 uM incubated for 48 hrs by Annexin-V/FITC and PI staining based flow cytometry analysis (reference value: 92.6 %); assay type: functional; details: read-out: Activity
Summary of the method: (§2)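 U266 cells seeded at 1 × 10⁵ per 2 mL well in six-well plates and exposed to 1, 2 or 8 μM for 48 h. Cells collected, washed twice in cold PBS and resuspended in binding buffer. Annexin V-FITC added for 15 min, then PI for 5 min, both at 37 °C in the dark. Analysed by flow cytometry.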

[3] = tested on: U-266; test: Induction of apoptosis in human U-266 cells assessed as necrotic cells at 1 uM incubated for 48 hrs by Annexin-V/FITC and PI staining based flow cytometry analysis (reference value: 5.99 %); assay type: functional; summary of the method: as §2
[4] = Cytotoxicity against human MCF-10A cells assessed as inhibition of cell proliferation at 2 uM incubated for 48 hrs by MTT assay; assay type: cell-based; summary of the method: as §1
[5] = tested on: U-266; test: Induction of apoptosis in human U-266 cells assessed as viable cells at 2 uM incubated for 48 hrs by Annexin-V/FITC and PI staining based flow cytometry analysis (reference value: 92.6 %); assay type: functional; details: read-out: Activity; summary of the method: as §2
[6] = tested on: U-266; test: Induction of apoptosis in human U-266 cells incubated for 48 hrs by Annexin-V/FITC and PI staining based flow cytometry analysis; assay type: functional, cell-based; details: dose 1-8 µM; summary of the method: as §2
[7] = tested on: CT26; test: Antiproliferative activity against […] assessed as inhibition of cell proliferation incubated for 48 hrs by MTT assay; assay type: functional, cell-based; details: Mus musculus, CT26, 48 h; summary of the method: as §1
[8] = tested on: U-266; test: Induction of apoptosis in human U-266 cells assessed as early apoptotic cells at 1 uM incubated for 48 hrs by Annexin-V/FITC and PI staining based flow cytometry analysis (reference value: 1.36 %); assay type: functional; summary of the method: as §2
[9] = tested on: U-266; test: Induction of cell cycle arrest in human U-266 cells assessed as increase in accumulation at G0/G1 phase at 1 to 2 uM incubated for 48 hrs by PI staining based flow cytometry analysis; assay type: functional; details: dose 1-2 µM
Summary of the method: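 U266 cells seeded at 1 × 10⁵ per 2 mL well in six-well plates and treated at 1 and 2 μM for 48 h. Cells harvested, fixed in 70% ethanol on ice for 30 min and washed in PBS. Stained with PI (0.05 mg/mL) plus RNaseA (0.5 mg/mL) for 30 min at room temperature in the dark, then analysed by flow cytometry for cycle distribution.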

[10] = molecular target: T1, Bromodomain-containing protein 4 (Homo sapiens, UniProt O60885); test: Inhibition of BRD4-BD1 (unknown origin) preincubated for 15 mins followed by substrate addition and measured after 1 hr
[11] = tested on: U-266; test: Induction of apoptosis in human U-266 cells assessed as early apoptotic cells at 2 uM incubated for 48 hrs by Annexin-V/FITC and PI staining based flow cytometry analysis (reference value: 1.36 %); assay type: functional; summary of the method: as §2
[12] = tested on: U-266; test: Induction of apoptosis in human U-266 cells assessed as early apoptotic cells at 8 uM incubated for 48 hrs by Annexin-V/FITC and PI staining based flow cytometry analysis (reference value: 1.36 %); assay type: functional; summary of the method: as §2
[13] = tested on: U-266; test: Induction of apoptosis in human U-266 cells assessed as late apoptotic cells at 8 uM incubated for 48 hrs by Annexin-V/FITC and PI staining based flow cytometry analysis (reference value: 0.032 %); assay type: functional; summary of the method: as §2
[14] = tested on: CT26; test: Antiproliferative activity against […] assessed as inhibition of cell proliferation at 2 uM incubated for 48 hrs by MTT assay relative to control; assay type: functional; details: Mus musculus; summary of the method: as §1
[15] = tested on: HCT-116; test: Antiproliferative activity against human HCT-116 cells assessed as inhibition of cell proliferation at 2 uM incubated for 48 hrs by MTT assay relative to control; assay type: functional; summary of the method: as §1
[16] = tested on: U-266; test: Induction of apoptosis in human U-266 cells assessed as necrotic cells at 8 uM incubated for 48 hrs by Annexin-V/FITC and PI staining based flow cytometry analysis (reference value: 5.99 %); assay type: functional; summary of the method: as §2
[17] = molecular target: T1, Bromodomain-containing protein 4; test: Potency index, ratio of 6-(3,5-Dimethylisoxazol-4-yl)-1-methyl-4-phenyl-3,4-dihydroquinazolin-2(1H)-one IC50 to test compound IC50 for inhibition of BRD4-BD1 (unknown origin)
[18] = tested on: U-266; test: Antiproliferative activity against human U-266 cells assessed as inhibition of cell proliferation incubated for 48 hrs by MTT assay; assay type: functional, cell-based; details: U-266, 48 h; summary of the method: as §1
[19] = tested on: U-266; test: Induction of apoptosis in human U-266 cells assessed as late apoptotic cells at 1 uM incubated for 48 hrs by Annexin-V/FITC and PI staining based flow cytometry analysis (reference value: 0.032 %); assay type: functional; summary of the method: as §2
[20] = tested on: U-266; test: Induction of apoptosis in human U-266 cells assessed as nucleus condensation at 1 to 8 uM incubated for 48 hrs by DAPI staining based fluorescence microscopic analysis; assay type: functional, cell-based; details: dose 1-8 µM
Summary of the method: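 U266 cells plated at 20000 cells/well in 12-well plates overnight, then treated at 1, 2 and 8 μM for 48 h. After a PBS wash, cells were stained with DAPI for 5 min, washed again and imaged under a fluorescence microscope for nuclear condensation.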

[21] = tested on: U-266; test: Induction of apoptosis in human U-266 cells assessed as necrotic cells at 2 uM incubated for 48 hrs by Annexin-V/FITC and PI staining based flow cytometry analysis (reference value: 5.99 %); assay type: functional; summary of the method: as §2
[22] = tested on: HepG2; test: Antiproliferative activity against human HepG2 cells assessed as inhibition of cell proliferation at 2 uM incubated for 48 hrs by MTT assay relative to control; assay type: functional; summary of the method: as §1
[23] = tested on: U-266; test: Induction of apoptosis in human U-266 cells assessed as viable cells at 8 uM incubated for 48 hrs by Annexin-V/FITC and PI staining based flow cytometry analysis (reference value: 92.6 %); assay type: functional; details: read-out: Activity; summary of the method: as §2
[24] = tested on: HepG2; test: Antiproliferative activity against human HepG2 cells assessed as inhibition of cell proliferation incubated for 48 hrs by MTT assay; assay type: functional, cell-based; details: HepG2, 48 h; summary of the method: as §1
[25] = tested on: MCF7; test: Antiproliferative activity against human MCF7 cells assessed as inhibition of cell proliferation at 2 uM incubated for 48 hrs by MTT assay relative to control; assay type: functional; summary of the method: as §1
[26] = tested on: U-266; test: Induction of apoptosis in human U-266 cells assessed as late apoptotic cells at 2 uM incubated for 48 hrs by Annexin-V/FITC and PI staining based flow cytometry analysis (reference value: 0.032 %); assay type: functional; summary of the method: as §2

Question: Which inhibition at 0.1 µM [1] does the source give for Cc1noc(C)c1-c1ccc2c(c1)C(c1ccccc1)N(CCCCN1CCN(c3ccc4nnc(Cl)n4n3)CC1)C(=O)N2C (stereo unspecified) here?
Answer: 52.3%

Question: And the viability at 1 µM [2]?
Answer: 82.6%

Question: What about the Activity [3] of the same compound?
Answer: 3.06%

Question: What about the inhibition at 48 h, 2 µM [4] of the same compound?
Answer: 11.6%

Question: And the viability at 2 µM [5]?
Answer: 77.6%

Question: What about the Activity [6] of the same compound?
Answer: Dose-Dependent Effect

Question: What about the pIC50 [7] of the same compound?
Answer: 4.80

Question: And the Activity [8]?
Answer: 13.2%

Question: What about the Activity [9] of the same compound?
Answer: Active

Question: And the pIC50 [10]?
Answer: 8.52

Question: What about the Activity [11] of the same compound?
Answer: 14.8%

Question: And the Activity [12]?
Answer: 22.7%

Question: And the Activity [13]?
Answer: 6.75%

Question: What about the inhibition at 2 µM [14] of the same compound?
Answer: 41%

Question: And the inhibition at 2 µM [15]?
Answer: 61.8%

Question: And the Activity [16]?
Answer: 5.11%

Question: And the Ratio IC50 [17]?
Answer: 8

Question: And the pIC50 [18]?
Answer: 5.68

Question: And the Activity [19]?
Answer: 1.23%

Question: What about the Activity [20] of the same compound?
Answer: Active

Question: And the Activity [21]?
Answer: 4.6%

Question: And the inhibition at 2 µM [22]?
Answer: 46.7%

Question: What about the viability at 8 µM [23] of the same compound?
Answer: 65.4%

Question: What about the pIC50 [24] of the same compound?
Answer: 4.78

Question: What about the inhibition at 2 µM [25] of the same compound?
Answer: 35.5%

Question: And the Activity [26]?
Answer: 2.91%

Source: ChEMBL document CHEMBL4819084, “Discovery of 3,5-dimethylisoxazole derivatives as novel, potent inhibitors for bromodomain and extraterminal domain (BET) family” (Bioorg Med Chem, 2021)
